Experimental data: ChEMBL document CHEMBL4680287, “Ibrexafungerp: An orally active β-1,3-glucan synthesis inhibitor” (Bioorg Med Chem Lett, 2021)
≈ marks a conversion by molar mass, not a printed value.

Legend:
Candida parapsilosis [1] = assay: Antifungal activity against Candida parapsilosis ATCC 22019 assessed as reduction in fungal growth; type: functional; conditions: Lodderomyces parapsilosis
Candida albicans [2] = assay: Antifungal activity against Candida albicans MY1055 assessed as fungal growth inhibition measured after 24 hrs in presence of 50% mouse serum by liquid microdilution method; type: functional
Summary of the method: (§1)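 Broth microdilution per CLSI protocols in RPMI medium. Read-out is the MIC, the lowest concentration completely inhibiting fungal growth. Run without serum and with added serum.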

[3] = Oral bioavailability in dog; type: ADME, organism-based, Canis lupus familiaris; conditions: in vivo
Summary of the method: (§2)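 Oral bioavailability calculated as oral AUC normalized to the IV dose, divided by the IV AUC.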

Candida albicans [4] = assay: Antifungal activity against Candida albicans MY1055 infected in DBA/2 mouse model of disseminated candidiasis assessed as reduction in fungal burden in kidney by measuring log change in colony forming units at 12.5 mg/kg, po bid for 7 days by TOKA; type: functional; conditions: time 7 day
Summary of the method: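 Murine disseminated candidiasis model (TOKA) in mice challenged with C. albicans MY1055 at 2.44 x 10^4 CFU/mouse. Dosed PO, or IP where stated. Kidneys collected aseptically 7 days after challenge and CFUs/g counted. Change in log CFU/g is relative to sham-treated controls; significance by two-tailed t test. Clearance is the percentage of kidneys below the detection limit.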

Candida parapsilosis [5] = assay: Antifungal activity against Candida parapsilosis ATCC 22019 assessed as fungal growth inhibition; type: functional; conditions: Lodderomyces parapsilosis, read-out: MIC100
Pichia kudriavzevii = assay: Antifungal activity against Candida krusei ATCC 6258 assessed as reduction in fungal growth; type: functional
[6] = Clearance in rat; type: ADME; conditions: in vivo
Candida tropicalis = assay: Antifungal activity against Candida tropicalis MY1012 assessed as fungal growth inhibition; type: functional; conditions: read-out: MIC100
[7] = Half life in rhesus monkey; type: ADME, Macaca mulatta; conditions: in vivo
[8] = Half life in dog; type: ADME, Canis lupus familiaris; conditions: in vivo
Candida albicans [9] = assay: Antifungal activity against Candida albicans MY1055 assessed as reduction in fungal growth; type: functional; summary of the method: as §1
Aspergillus fumigatus [10] = assay: Antifungal activity against Aspergillus fumigatus MF5668 assessed inhibition of fungal growth by measuring morphological changes in presence of 50% human serum measured after 24 hrs by microscopy; type: functional; conditions: read-out: MEC
Summary of the method: (§3)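 Microdilution per CLSI protocols in RPMI medium. Read-out is the minimum effective concentration (MEC). Run without serum and with 50% human serum.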

Aspergillus fumigatus [11] = assay: Antifungal activity against Aspergillus fumigatus MF5668 assessed inhibition of fungal growth by measuring morphological changes measured after 24 hrs by microscopy; type: functional; conditions: read-out: MEC; summary of the method: as §3
Aspergillus fumigatus [12] = assay: Antifungal activity against Aspergillus fumigatus MF5668 infected in ip dosed DBA/2N mouse assessed as 90% mouse survival administered bid administered for 7 days starting from 15 to 30 mins post infection and measured up to 21 days; type: functional; conditions: 168 h, time 7 day
Aspergillus fumigatus [13] = assay: Antifungal activity against Aspergillus fumigatus MF5668 infected in DBA/2N mouse assessed as mouse survival at 3.125 mg/kg, ip bid administered for 7 days starting from 15 to 30 mins post infection and measured up to 21 days relative to control; type: functional; conditions: 168 h, time 7 day
Summary of the method: (§4)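 DBA/2N mice were infected IV with A. fumigatus MF5668 (6.7 x 10^5 CFU/mouse) and treated IP bid for 7 days. Percent survival per dose group was scored at the end of the 21-day survival model and compared with the sham-treated control group.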

Nakaseomyces glabratus = assay: Antifungal activity against Candida glabrata MY1381 assessed as fungal growth inhibition; type: functional; conditions: read-out: MIC100
[14] = Oral bioavailability in rhesus monkey; type: ADME, organism-based, Macaca mulatta; conditions: in vivo; summary of the method: as §2
[15] = Dose normalized AUC in po dosed dog; type: ADME, organism-based, Canis lupus familiaris; conditions: in vivo
Clavispora lusitaniae [16] = assay: Antifungal activity against Clavispora lusitaniae MY1396 assessed as reduction in fungal growth; type: functional
Aspergillus fumigatus [17] = assay: Antifungal activity against Aspergillus fumigatus MF5668 infected in DBA/2N mouse assessed as mouse survival at 6.25 mg/kg, ip bid administered for 7 days starting from 15 to 30 mins post infection and measured up to 21 days relative to control; type: functional; conditions: 168 h, time 7 day; summary of the method: as §4
[18] = Dose normalized AUC in po dosed rat; type: ADME, organism-based; conditions: in vivo
Candida albicans [19] = assay: Antifungal activity against Candida albicans MY1055 assessed as reduction in fungal growth in presence of 50% mouse serum; type: functional; summary of the method: as §1
Candida albicans [20] = assay: Antifungal activity against Candida albicans MY1055 assessed as fungal growth inhibition measured after 24 hrs by liquid microdilution method; type: functional; summary of the method: as §1
Aspergillus fumigatus [21] = assay: Antifungal activity against Aspergillus fumigatus MF5668 infected in ip dosed DBA/2N mouse assessed as 50% mouse survival administered bid administered for 7 days starting from 15 to 30 mins post infection and measured up to 21 days; conditions: 168 h
Clavispora lusitaniae [22] = assay: Antifungal activity against Clavispora lusitaniae MY1396 assessed as fungal growth inhibition; type: functional; conditions: read-out: MIC100

`CC(C)[C@@H](C)[C@@]1(C)CC[C@]2(C)[C@H]3CC[C@@H]4[C@@]5(COC[C@@]4(C)[C@@H](OC[C@](C)(N)C(C)(C)C)[C@H](n4ncnc4-c4ccncc4)C5)C3=CC[C@@]2(C)[C@@H]1C(=O)O` [IBREXAFUNGERP] gave an MIC50 (Candida parapsilosis [1]) of under 0.03 mg/L, an MIC (Candida albicans [2]) of 0.5 mg/L and a bioavailability [3] of 18%. The Activity (Candida albicans [4]) was -3.2 deltalog10CFU, the MIC (Candida parapsilosis [5]) was 0.5 mg/L (≈ 0.685 µM) and the MIC50 (Pichia kudriavzevii) was 2 mg/L (≈ 2.74 µM). For the same molecule, the clearance [6] was 0.48 L/h/kg, the MIC (Candida tropicalis) was 8 mg/L (≈ 11 µM) and the half-life [7] was 5.7 h. It also gave a half-life [8] of 11.3 h, an MIC50 (Candida albicans [9]) of under 0.03 mg/L and a minimal effective concentration (Aspergillus fumigatus [10]) of 0.25 µg/mL. For the same molecule, the minimal effective concentration (Aspergillus fumigatus [11]) was under 0.03 µg/mL, the ED90 (Aspergillus fumigatus [12]) was 8.9 mg/kg and the survival at 3.125 mg/kg (Aspergillus fumigatus [13]) was 20%. It also gave an MIC (Nakaseomyces glabratus) of 1 mg/L (≈ 1.37 µM), a bioavailability [14] of 16% and an AUC/dose [15] of 1.07 µM·kg·h/mg. For the same molecule, the MIC50 (Clavispora lusitaniae [16]) was 1 mg/L (≈ 1.37 µM), the survival at 6.25 mg/kg (Aspergillus fumigatus [17]) was 90% and the AUC/dose [18] was 0.69 µM·kg·h/mg. The MIC50 (Candida albicans [19]) was 0.25 mg/L, the MIC (Candida albicans [20]) was 0.06 mg/L (≈ 0.0822 µM) and the ED50 (Aspergillus fumigatus [21]) was 4.5 mg/kg. It also gave an MIC (Clavispora lusitaniae [22]) of 2 mg/L (≈ 2.74 µM).
